Published values pooled from the literature.
Protocols differ between the studies behind these lines.
CYP1A2: Cytochrome P450 1A2 (CYP1A2, Homo sapiens, UniProt P05177)

| SMILES | tested on | test | system | conditions | measurement | result |
| --- | --- | --- | --- | --- | --- | --- |
| Cc1cc(Nc2cc(N3CCN(C)CC3)nc(/C=C/c3ccccc3)n2)n[nH]1 | – | – | human, plasma | oral, 80 mg/m², multiple doses, patients | Vd/F | 748 L |
| Cn1cnc2c1c(=O)n(CC(=O)Nc1c(Cl)cccc1Cl)c(=O)n2C | Vero | cell growth or viability, MTT | – | 1000 µg/mL | viability | 7.99% |
| COc1cc(C(=O)NC2CCN(C)CC2)c(F)cc1Nc1ncc(C(F)(F)F)c(Oc2cccc3c2C(=O)N(C)C3)n1 | – | – | human, plasma | oral, 10 mg, single dose, patients | Vd/F | 873 L |
| COc1ccc([C@@H]2CN(C(=O)[C@@H](O)CO)C[C@@]2(C)[C@@H](C)O)cc1OC1CN(c2ccc(C)cn2)C1 | – | – | human, plasma | oral, 30 mg, single dose, healthy volunteers | Vd/F | 84.3 L |
| COC(=O)C1CCN(C(=O)c2ccc(N(CCCO)Cc3cnc4nc(N)nc(N)c4n3)cc2)CC1 | Cytochrome P450 3A4 (CYP3A4, Homo sapiens, UniProt P08684) | enzyme activity, inhibitor, luciferase | – | 10 µM | inhibition | -2.09% |
| CC(C)(C)c1ccc(O)c(CN(Cc2cc(C(C)(C)C)ccc2O)C2CCC(NC(N)=O)CC2)c1 (stereo not shown) | – | – | male C57BL/6 mouse, brain | intraperitoneal, 5 mg/kg, single dose | Cmax | 609 ng/g |
| COC(=O)C1CCN(C(=O)c2ccc(NCc3cnc4nc(N)nc(N)c4n3)cn2)CC1 | CYP1A2 | enzyme activity, inhibitor, luciferase | – | 10 µM | inhibition | -8.69% |
| CCNc1nc(Nc2ccc(F)c(Cl)c2)c2ccccc2n1 | Vero | cell growth or viability, MTT | – | 31.25 µg/mL | viability | 100% |
| COC(=O)C1CCN(C(=O)c2cccc(NCc3cnc4nc(N)nc(N)c4n3)c2)CC1 | CYP1A2 | enzyme activity, inhibitor, luciferase | – | 10 µM | inhibition | -15.2% |
| O=S(=O)(NNc1nnc(Cl)c2ccccc12)c1ccc(F)cc1 | Vero | cell growth or viability, MTT | – | 31.25 µg/mL | viability | 99.8% |
